For 58 compounds, IC50 and inhibition results are on record in ChEMBL document CHEMBL3792345, “Isoquinoline-1,3-diones as Selective Inhibitors of Tyrosyl DNA Phosphodiesterase II (TDP2)” (J Med Chem, 2016).

Activity calls are given as the source filed them. How the calls were made is not given here.

Test [1] deals with T1, Tyrosyl-DNA phosphodiesterase 2 (Homo sapiens, UniProt O95551).
T1 sequence (O95551 whole entry): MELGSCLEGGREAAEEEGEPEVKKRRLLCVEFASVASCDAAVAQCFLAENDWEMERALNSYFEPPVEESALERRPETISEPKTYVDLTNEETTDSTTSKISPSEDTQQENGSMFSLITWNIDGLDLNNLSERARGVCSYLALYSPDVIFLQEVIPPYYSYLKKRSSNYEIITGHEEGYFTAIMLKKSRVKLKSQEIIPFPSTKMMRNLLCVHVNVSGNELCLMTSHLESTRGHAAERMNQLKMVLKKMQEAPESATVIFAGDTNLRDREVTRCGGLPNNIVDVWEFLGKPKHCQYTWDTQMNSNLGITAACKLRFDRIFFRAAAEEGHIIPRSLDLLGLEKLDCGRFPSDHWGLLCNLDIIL
As to the kind of experiment: Inhibition of recombinant human TDP2 using 18-mer single stranded oligonucleotide DNA as substrate incubated for 15 mins by PAGE assay. The gist of the method:
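1 nM TY18 substrate (α³²P-cordycepin-3′-labelled 18-mer ssDNA) with 25 pM recombinant human TDP2, 15 min at room temperature in LMP2 buffer (pH 7.5, 5 mM MgCl₂). Dose–response at 1.4, 4.1, 12.3, 37, 111 μM, resolved on gels. IC50 is mean ± SD of at least three independent experiments.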

Test [2] deals with Tyrosyl-DNA phosphodiesterase 1 (Homo sapiens, UniProt Q9NUW8). In words: Inhibition of recombinant TDP1 (unknown origin) using 5'-[32P]-labeled single stranded oligonucleotide DNA containing 3'-phophotyrosine (N14Y) as substrate at 111 uM incubated for 15 mins by PAGE assay.
For test [3], the target named is T1, Tyrosyl-DNA phosphodiesterase 2. As to the kind of experiment: Inhibition of human TDP2 expressed in DT40 cells (TDP2-knockout) using 18-mer single stranded oligonucleotide DNA as substrate incubated for 15 mins by PAGE assay. In short, it runs like this:
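Extract from 1 × 10⁷ TDP2−/− DT40 cells complemented with human TDP2, prepared as the TDP1 extracts. 1 nM TY18 substrate (α³²P-cordycepin-3′-labelled 18-mer) with 5 μg/mL extract ± inhibitor, 15 min at room temperature. Products resolved on gel.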

Chain of Tyrosyl-DNA phosphodiesterase 1 (Q9NUW8 whole entry): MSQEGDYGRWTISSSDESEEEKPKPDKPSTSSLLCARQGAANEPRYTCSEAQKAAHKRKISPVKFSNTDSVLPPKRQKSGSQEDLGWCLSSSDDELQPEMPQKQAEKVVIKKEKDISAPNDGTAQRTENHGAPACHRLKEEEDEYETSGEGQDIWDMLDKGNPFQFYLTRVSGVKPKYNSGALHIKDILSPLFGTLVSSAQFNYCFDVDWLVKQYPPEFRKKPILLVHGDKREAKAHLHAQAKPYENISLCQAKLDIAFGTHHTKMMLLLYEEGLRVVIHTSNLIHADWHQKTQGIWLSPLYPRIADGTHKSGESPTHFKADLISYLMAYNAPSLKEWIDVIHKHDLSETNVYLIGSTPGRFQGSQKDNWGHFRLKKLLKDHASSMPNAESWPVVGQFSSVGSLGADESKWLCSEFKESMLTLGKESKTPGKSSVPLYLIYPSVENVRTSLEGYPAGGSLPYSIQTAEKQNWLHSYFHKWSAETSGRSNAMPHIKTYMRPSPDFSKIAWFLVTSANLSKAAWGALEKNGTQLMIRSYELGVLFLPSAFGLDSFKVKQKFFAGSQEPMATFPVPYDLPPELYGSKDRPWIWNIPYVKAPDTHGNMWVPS

For the compound `Nc1c2c(nn1-c1ccccn1)CC(=O)NC2=O`, the IC50 (commonly the concentration at which inhibition is half-maximal) in test [1] was above 111 µM. In test [2], the inhibition entry was “inactive”.

Consider `Nc1c2c(nn1-c1ccccc1)CC(=O)NC2=O`, for which the IC50 in test [1] was above 111 µM. Further, in test [2], the inhibition result was “inactive”.

With `O=C1Cc2c(cccc2-c2cccc([N+](=O)[O-])c2)C(=O)N1`, the IC50 in test [1] is above 37 µM. Moreover, in test [2], the inhibition result was “inactive”.

Regarding `Nc1cccc(-c2ccc3c(c2)CC(=O)NC3=O)c1`, the figures for the IC50 in test [3] and in test [1] were 55 µM and 42 µM, respectively. For the same compound, the inhibition result in test [2] is “inactive”.

For the compound `CS(=O)(=O)Nc1cccc(-c2ccc3c(c2)CC(=O)NC3=O)c1`, the IC50 in test [3] is 25 µM; in test [1] it was 18 µM. Moreover, the inhibition entry in test [2] is “inactive”.

Turning to `O=C1Cc2cc(-c3cccc(Cl)c3)ccc2C(=O)N1`, the IC50 turned out to be 3.3 µM in test [3] and 5.6 µM in test [1]. Moreover, in test [2], the inhibition entry is “inactive”.

With `CC(=O)Nc1c2c(nn1-c1ccccc1)CC(=O)NC2=O`, the IC50 in test [1] is above 111 µM. Besides, in test [2], the inhibition result was “inactive”.

As for `O=C1Cc2ccc(-c3ccc(Br)cc3)cc2C(=O)N1`, the IC50 in test [1] came out at 7.1 µM. Besides, the inhibition result in test [2] was “inactive”.

`O=C1Cc2ccc(C(=O)c3cccc([N+](=O)[O-])c3)cc2C(=O)N1`: the IC50 in test [1] is 5.4 µM. Also, the inhibition entry in test [2] is “inactive”.

As for `Nc1cccc(-c2ccc3c(c2)C(=O)NC(=O)C3)c1`, the IC50 in test [1] is above 111 µM. Also, the inhibition entry in test [2] was “inactive”.

Take `CS(=O)(=O)Nc1cccc(-c2ccc3c(c2)C(=O)NC(=O)C3)c1`: the IC50 in test [1] stood at 4.5 µM. Moreover, the inhibition result in test [2] is “inactive”.

Turning to `O=C1Cc2cc(-c3cccc(C(=O)O)c3)ccc2C(=O)N1`, the IC50 in test [3] came to 42 µM; in test [1] it was 21 µM. In addition, the inhibition result in test [2] was “inactive”.

With `C=CC(=O)Nc1ccc(-c2ccc3c(c2)CC(=O)NC3=O)cc1`, the IC50 in test [1] is 10 µM. Moreover, the inhibition result in test [2] was “inactive”.

On to `O=C1Cc2c(Br)cccc2C(=O)N1`, for which the IC50 in test [1] was above 37 µM. The inhibition result in test [2] was “inactive”.

On to `O=C1Cc2cc(-c3cccc(-c4ccccc4)c3)ccc2C(=O)N1`, for which the IC50 in test [1] was above 111 µM. For the same compound, in test [2], the inhibition entry is “inactive”.

As to `COc1ccc(OC)c(-c2ccc3c(c2)CC(=O)NC3=O)c1`, the IC50 in test [1] was found to be 16 µM. The inhibition result in test [2] was “inactive”.

As to `O=c1[nH]c(=O)c2ccc(-c3ccccc3)cc2[nH]1`, the IC50 in test [1] was above 111 µM. Further, in test [2], the inhibition result is “inactive”.

Turning to `O=C1Cc2cc(-c3ccc(F)cc3F)ccc2C(=O)N1`, the IC50 in test [3] came to 5.5 µM; in test [1], 4.5 µM. Besides, in test [2], the inhibition result is “inactive”.

Consider `O=C1Cc2cc(-c3cccnc3)ccc2C(=O)N1`, for which the IC50 in test [3] is 23 µM; in test [1] it was 16 µM. Moreover, the inhibition result in test [2] was “inactive”.

For `NC(=O)c1cccc(-c2ccc3c(c2)CC(=O)NC3=O)c1`, the IC50 in test [1] was found to be 16 µM. Moreover, in test [2], the inhibition result is “inactive”.

With `O=C1NC(=O)c2ccc(-c3ccco3)c3cccc1c23`, the IC50 in test [1] was above 111 µM. Also, the inhibition entry in test [2] is “inactive”.

Regarding `O=C1Cc2ccc(-c3ccco3)cc2C(=O)N1O`, the IC50 in test [1] is above 111 µM. In test [2], the inhibition entry is “inactive”.

Turning to `O=C1NC(=O)c2ccc(Br)c3cccc1c23`, the IC50 in test [1] was above 111 µM. For the same compound, in test [2], the inhibition result is “inactive”.

Take `O=C1Cc2cccc(I)c2C(=O)N1`: the IC50 in test [3] is 2.6 µM; in test [1], 7.5 µM. The inhibition entry in test [2] was “inactive”.

On to `O=C1Cc2cc(C(=O)O)ccc2C(=O)N1`, for which the IC50 in test [1] is above 111 µM. Moreover, the inhibition entry in test [2] is “inactive”.

Turning to `O=C1Cc2cc(-c3ccccc3C(=O)O)ccc2C(=O)N1`, the IC50 in test [1] was above 111 µM. Besides, the inhibition entry in test [2] is “inactive”.

Take `O=C1Cc2cccc(-c3cccc(O)c3)c2C(=O)N1`: the IC50 in test [1] turned out to be 26 µM. In addition, the inhibition result in test [2] is “inactive”.

Turning to `O=C1Cc2cc(Cc3ccccc3)ccc2C(=O)N1`, the IC50 in test [1] is above 111 µM. The inhibition entry in test [2] was “inactive”.

`O=C1Cc2cc(-c3ccccc3)ccc2C(=O)N1`: the IC50 in test [3] was above 111 µM; in test [1] it was 23 µM. In addition, the inhibition result in test [2] is “inactive”.

`O=C1Cc2cc([N+](=O)[O-])ccc2C(=O)N1`: the IC50 in test [1] was 19 µM. For the same compound, the inhibition result in test [2] is “inactive”.

As for `O=C1Cc2cc(-c3ccc(F)c(Cl)c3)ccc2C(=O)N1`, the IC50 in test [3] stood at 5.3 µM; in test [1] it was 4.1 µM. Moreover, the inhibition result in test [2] is “inactive”.

Turning to `CCOC(=O)C1C(=O)NC(=O)c2ccc(Br)cc21` (configuration not stated), the IC50 in test [1] was 14 µM. In test [2], the inhibition entry is “inactive”.

As for `O=C1Cc2ccc(-c3cccc(Cl)c3)cc2C(=O)N1`, the IC50 in test [3] was determined as 3.2 µM; in test [1], 1.7 µM. Further, in test [2], the inhibition result was “inactive”.

Regarding `O=C1Cc2cc(-c3ccc(C(F)(F)F)cc3)ccc2C(=O)N1`, the IC50 worked out at 2.7 µM in test [3] and 3.2 µM in test [1]. Besides, the inhibition result in test [2] is “inactive”.

In the case of `O=C1Cc2cc(C(F)(F)F)ccc2C(=O)N1`, the results for the IC50 in test [3] and in test [1] were 3.5 µM and 7 µM, respectively. Moreover, the inhibition entry in test [2] was “inactive”.

For `O=C1Cc2cc(-c3ccc(Cl)cc3)ccc2C(=O)N1`, the IC50 in test [3] amounted to 4.5 µM; in test [1] it was 6.4 µM. The inhibition entry in test [2] was “inactive”.

For `Nc1c2c(nn1-c1ccc(F)cc1)CC(=O)NC2=O`, the IC50 in test [1] was above 111 µM. Further, the inhibition result in test [2] is “inactive”.

Regarding `O=C1Cc2cc(-c3ccc(C(=O)O)cc3)ccc2C(=O)N1`, the IC50 in test [1] amounted to 30 µM. In test [2], the inhibition result was “inactive”.

`O=C1Cc2cccc(-c3cccc([N+](=O)[O-])c3)c2C(=O)N1`: the IC50 in test [1] came out at 19 µM. Also, the inhibition entry in test [2] was “inactive”.

`C=CC(=O)Nc1cccc(-c2ccc3c(c2)C(=O)NC(=O)C3)c1`: the IC50 in test [1] is 11 µM. Further, the inhibition entry in test [2] was “inactive”.

Turning to `O=C1Cc2ccc(I)cc2C(=O)N1`, the IC50 in test [1] is 9.8 µM. For the same compound, in test [2], the inhibition entry was “inactive”.

Take `O=C1Cc2ccc(-c3cccc(O)c3)cc2C(=O)N1`: the IC50 in test [1] came to 15 µM. Besides, the inhibition result in test [2] is “inactive”.

In the case of `Nc1ccc(-c2ccc3c(c2)CC(=O)NC3=O)cc1`, the IC50 came out at 40 µM in test [3] and 36 µM in test [1]. Besides, the inhibition result in test [2] was “inactive”.

As to `O=C1Cc2ccc(-c3ccc(O)cc3)cc2C(=O)N1`, the IC50 in test [1] is 14 µM. For the same compound, in test [2], the inhibition entry is “inactive”.

As for `O=C1Cc2cc(C(=O)c3cccc([N+](=O)[O-])c3)ccc2C(=O)N1`, the IC50 in test [1] worked out at 11 µM. Moreover, the inhibition result in test [2] is “inactive”.

For `O=C1Cc2ccc(-c3ccco3)cc2C(=O)N1`, the IC50 in test [3] came to 50 µM; in test [1], 13 µM. Moreover, the inhibition result in test [2] was “inactive”.

Take `O=C1Cc2cc(-c3cccc(O)c3)ccc2C(=O)N1`: the IC50 in test [3] turned out to be 35 µM; in test [1], 13 µM. In test [2], the inhibition entry was “inactive”.

For the compound `COc1ccc(-c2ccc3c(c2)CC(=O)NC3=O)cc1F`, the figures for the IC50 in test [3] and in test [1] were 4.3 µM and 3 µM, respectively. Further, in test [2], the inhibition entry was “inactive”.

`O=C1Cc2cc(-c3cccc(Br)c3)ccc2C(=O)N1`: the results for the IC50 in test [3] and in test [1] were 6.5 µM and 8 µM, respectively. The inhibition result in test [2] is “inactive”.

Take `O=C1Cc2cc(-c3cnc4ccccc4c3)ccc2C(=O)N1`: the IC50 was above 111 µM in test [3] and 9.3 µM in test [1]. Further, the inhibition result in test [2] was “inactive”.

For `O=C1Cc2c(cccc2-c2ccco2)C(=O)N1`, the IC50 in test [1] was above 111 µM. Also, the inhibition result in test [2] is “inactive”.

Regarding `O=C1Cc2cc(-c3cccc([N+](=O)[O-])c3)ccc2C(=O)N1`, the IC50 in test [3] amounted to 25 µM; in test [1] it was 10 µM. Further, in test [2], the inhibition entry was “inactive”.

On to `COc1cccc(OC)c1-c1ccc2c(c1)CC(=O)NC2=O`, for which the IC50 in test [1] was above 37 µM. In test [2], the inhibition entry was “inactive”.

Regarding `CS(=O)(=O)Nc1ccc(-c2ccc3c(c2)CC(=O)NC3=O)cc1`, the IC50 in test [3] came to 2.2 µM; in test [1], 1.9 µM. The inhibition result in test [2] was “inactive”.

As to `O=C1Cc2ccc(-c3cccc([N+](=O)[O-])c3)cc2C(=O)N1`, the IC50 in test [1] is 11 µM. In test [2], the inhibition entry is “inactive”.

Consider `O=C1Cc2ccc(-c3cccnc3)cc2C(=O)N1`, for which the IC50 in test [1] came out at 20 µM. Also, the inhibition result in test [2] was “inactive”.

As for `O=C1Cc2ccccc2C(=O)N1`, the IC50 in test [1] was 25 µM. For the same compound, in test [2], the inhibition entry was “inactive”.

On to `O=C1Cc2cc(Br)ccc2C(=O)N1`, for which the IC50 in test [1] was found to be 11 µM. In test [2], the inhibition result is “inactive”.
